From ChEMBL document CHEMBL4513216, “Probing the Open Global Health Chemical Diversity Library for Multistage-Active Starting Points for Next-Generation Antimalarials” (ACS Infect Dis, 2020)

Test: Toxicity liver stage against HepG2, at 10uM
Type: cell-based
Design: test concentration 10 uM, cell line HepG2-A16-CD81EGFP
Conditions: human, HepG2-A16-CD81EGFP cells; read-out: INHIBITION
Procedure, shortened: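 Uninfected HepG2-A16-CD81EGFP cells, 3 × 10^3 per well, 1536-well, plated on prespotted compound at 10 μM final, parasite-free screening media added to match infected plates; puromycin 10 μM positive, DMSO 0.5% negative; run in parallel with 48 h PbLuc assay at 37 °C, 5% CO2; viability by CellTiter-Glo luminescence, normalized to controls.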

## CC(C)(C)c1nnnn1CC(=O)N(CCC#N)c1ccccc1
  cytotoxicity at 10 µM: -14.2%

## FC(F)(F)Oc1ccc(-c2noc([C@@H]3Cc4nc[nH]c4CN3)n2)cc1
  cytotoxicity at 10 µM: -7.47%

## COc1ccc(S(=O)(=O)C2CCN(C(=O)c3cc(C)cs3)CC2)cc1
  cytotoxicity at 10 µM: 3.07%

## N#Cc1ccc2c(c1)CN(C(=O)c1nc[nH]n1)C2c1cnco1 (stereo not given)
  cytotoxicity at 10 µM: -2.6%

## CCS(=O)(=O)N1Cc2c(Cn3ccnc3)nn(C(C)C)c2C1
  cytotoxicity at 10 µM: 11.5%

## Cc1ncsc1C(=O)N1CC[C@@H]2[C@@H](CC1)OCCN2c1cccnc1
  cytotoxicity at 10 µM: 9.4%

## O=C(c1ccco1)N1CCC2(CC1)C(=O)Nc1ccccc12
  cytotoxicity at 10 µM: -144%

## Cc1cccc(N2CCN(c3ccn4c(=O)[nH]nc4n3)CC2)c1C
  cytotoxicity at 10 µM: 36%

## CSC1=Nc2c(cnn2-c2ccc(Cl)cc2)C2=NCCCN12
  cytotoxicity at 10 µM: 7.41%

## Cc1ccc(CN2CCC3(C2)C(=O)N(CC(C)C)c2ccccc23)s1 (stereo not given)
  cytotoxicity at 10 µM: -0.324%

## CC1CCC(NC(=O)c2nn(C)cc2Br)CC1 (stereo not given)
  cytotoxicity at 10 µM: -3.76%

## COc1ccc(C2=Nn3c(CN)nnc3-c3ccccc3C2)cc1
  cytotoxicity at 10 µM: 8.55%

## Cc1nn(C)c2cnn(Cc3ccc(C(=O)N4CCN(C)CC4)o3)c12
  cytotoxicity at 10 µM: 14.3%

## CC(=O)N1CCCC1c1cccc(NCc2ccccc2F)n1 (stereo not given)
  cytotoxicity at 10 µM: -13.8%

## Cc1cc(C)c2cc(CNC(C)C)c3nn(C)c(=O)n3c2c1
  cytotoxicity at 10 µM: -5%

## c1cnc(-c2cnc(N3CCSCC3)nc2C2CC2)cn1
  cytotoxicity at 10 µM: 17.3%

## CN(CC(=O)NC(C)(C)C)Cc1cccc2c1OCCO2
  cytotoxicity at 10 µM: -26.5%

## CCn1ccnc1CN1CCCC1c1c(C)nn(C)c1OC (stereo not given)
  cytotoxicity at 10 µM: -0.386%

## Cc1nc(COc2ccc(OC3CCCCNC3=O)cc2)oc1C (stereo not given)
  cytotoxicity at 10 µM: 15.2%

## CC(O)CN(C)S(=O)(=O)c1ccc(C#N)cc1F (stereo not given)
  cytotoxicity at 10 µM: -6.67%

## Cc1cc(C(N)=O)ccc1NC(=O)N1CCN(c2cccs2)CC1
  cytotoxicity at 10 µM: 10.1%

## CCc1ccc(C2CCCN2C(=O)CNC(=O)CCC(C)C)o1 (stereo not given)
  cytotoxicity at 10 µM: -10.2%

## CN(Cc1ccc(C#N)cc1)c1ncc(C(N)=O)cc1Cl
  cytotoxicity at 10 µM: 18.5%

## COc1ccc(C(=O)CCC(=O)NCc2c(C)noc2C)cc1F
  cytotoxicity at 10 µM: 2.43%

## Cc1nc(CN2CCN(C(=O)CCc3cccnc3)CC2)no1
  cytotoxicity at 10 µM: -8.64%

## CCC(CNC(=O)c1ccc(F)cc1F)N1CCc2ccccc2C1 (stereo not given)
  cytotoxicity at 10 µM: 10.9%

## CCC(CC)c1cc(CNC(=O)N2CCCC(C(=O)NC)C2)on1 (stereo not given)
  cytotoxicity at 10 µM: -18.6%

## CCNC(=O)CNC(=O)Nc1cccc(Cl)c1SC(F)F
  cytotoxicity at 10 µM: -1.76%

## OCC1CCCN1c1cc(NCCc2ccccn2)ncn1 (stereo not given)
  cytotoxicity at 10 µM: -0.813%

## Cc1sc2nc(C(F)(F)F)nc(N3CCN(C)CC3)c2c1C
  cytotoxicity at 10 µM: -3.47%

## Cc1cccc(C(C)(C)NC(=O)CS(=O)(=O)CC(C)C)c1
  cytotoxicity at 10 µM: 0.927%

## CCOc1ccc(C(F)(F)F)cc1NCc1cc(C)on1
  cytotoxicity at 10 µM: -49.3%

## Cn1[nH]c(C2CCC2)c(-c2ccc3c(c2)OCO3)c1=N
  cytotoxicity at 10 µM: -42.3%

## CCOc1ccc(C(F)(F)F)cc1NCc1nc(C)c(C)o1
  cytotoxicity at 10 µM: -45.3%

## O=C(Cn1cnnn1)NCC1(O)CCCc2ccccc21 (stereo not given)
  cytotoxicity at 10 µM: -42.3%

## COCCN1CCN(CC(=O)N(C)Cc2ccsc2)CC1
  cytotoxicity at 10 µM: -153%

## CCN(CC)C(=O)N1CCN(C2=NCC(C)S2)CC1 (stereo not given)
  cytotoxicity at 10 µM: -148%

## COCc1nc(CNc2cccc(-c3nc(C)c(C)o3)c2)cs1
  cytotoxicity at 10 µM: 5.11%

## O=C(COCC1CC1)N1CCSCC1
  cytotoxicity at 10 µM: -21.2%

## CCC(C)(CC(=O)O)NC(=O)Cc1ccccc1F (stereo not given)
  cytotoxicity at 10 µM: -1.28%

## CSC1(CNC(=O)NC(C)c2ccc(F)c(F)c2)CCOCC1 (stereo not given)
  cytotoxicity at 10 µM: 1.71%

## COCC(=O)Nc1ccnn1-c1ccc(Cl)cc1
  cytotoxicity at 10 µM: 2.18%

## CS(=O)(=O)CCC(=O)NC1(c2cccc(C(F)(F)F)c2)CCC1
  cytotoxicity at 10 µM: -40.1%

## COc1c(C2CCCN2Cc2cn3ccsc3n2)c(C)nn1C (stereo not given)
  cytotoxicity at 10 µM: -51.2%

## COC(=O)c1ccc(CN(C)C(=O)c2cnsn2)cc1
  cytotoxicity at 10 µM: 9.59%

## Cc1ncc(CNCC(=O)NC2CCCCC2)n1-c1ccccc1
  cytotoxicity at 10 µM: -4.75%

## CN(C)C(=O)N1CCC(c2nc3ccc(-c4ccccc4)cn3n2)CC1
  cytotoxicity at 10 µM: 5.9%

## COCC(=O)N1CCC2(C1)c1ccccc1S(=O)(=O)N2C (stereo not given)
  cytotoxicity at 10 µM: 3.57%

## COCC(=O)N1C[C@H](N(C)Cc2cncnc2)[C@H]2OCCC[C@H]21
  cytotoxicity at 10 µM: -99.2%

## CS(=O)(=O)NCc1nnc2n1CCN(Cc1ccncc1)C2
  cytotoxicity at 10 µM: -73.6%

## Cc1nc(CN2C[C@@H]3CN(C(=O)c4ccoc4C)C[C@@H]3C2=O)cs1
  cytotoxicity at 10 µM: -76.8%

## CCCNC(=O)c1cc(-c2cnc(N3CCCC3)nc2)cn1C
  cytotoxicity at 10 µM: -54.6%

## COCC(=O)N1CCC2(CC1)CN(c1ccsc1)C(=O)CO2
  cytotoxicity at 10 µM: -75.6%

## O=C(NC1CCC1)C1=NOC2(CCN(Cc3ccco3)C2)C1 (stereo not given)
  cytotoxicity at 10 µM: -80.6%

## OC[C@H]1CCCN1c1nccc(-c2cncnc2C2CCCCC2)n1
  cytotoxicity at 10 µM: 0.0815%
